Source: ChEMBL document CHEMBL1141572, “N-substituted 3-acetyltetramic acid derivatives as antibacterial agents” (J Med Chem, 2008)
In brackets after ≈: the same amount, converted by molar mass. Activity calls are given as the source filed them. No cut-off for these calls is given here.

Tests used:
Bacillus subtilis = experiment: Antibacterial activity against Bacillus subtilis ATCC 23857 by microbroth dilution method; type: functional
Cutibacterium acnes = experiment: Antibacterial activity against Propionibacterium acnes ATCC 6919 by micro-broth dilution method; type: functional
Enterococcus faecalis = experiment: Antibacterial activity against Enterococcus faecalis ATCC 33186 by microbroth dilution method; type: functional
Streptococcus pneumoniae = experiment: Antibacterial activity against Streptococcus pneumoniae DAW30 by micro-broth dilution method; type: functional
Staphylococcus aureus [1] = experiment: Antibacterial activity against methicillin-resistant Staphylococcus aureus ATCC 33591 by micro-broth dilution method; type: functional
Bacillus anthracis = experiment: Antibacterial activity against Bacillus anthracis Sterne 34F2 by micro-broth dilution method; type: functional
Escherichia coli = experiment: Antibacterial activity against Escherichia coli by micro-broth dilution method; type: functional
Staphylococcus aureus [2] = experiment: Antibacterial activity against methicillin-sensitive Staphylococcus aureus 8325 ATCC 35556 by micro-broth dilution method; type: functional
Streptococcus pyogenes = experiment: Antibacterial activity against Streptococcus pyogenes ATCC 700294 by micro-broth dilution method; type: functional
Vero = experiment: Cytotoxicity against african green monkey Vero cells after 72 hrs by MTT proliferation assay; type: cell-based; details: Chlorocebus sabaeus
How it was run: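 IC50 is taken as the concentration that lowers Vero kidney cell viability by 50%.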

[3] = test system: Mycobacterium tuberculosis; experiment: Antimycobacterial activity against Mycobacterium tuberculosis H37Rv after 7 days by micro-broth dilution method; type: functional; details: for MIC: 168 h
Pseudomonas aeruginosa = experiment: Antibacterial activity against Pseudomonas aeruginosa by micro-broth dilution method; type: functional
[4] = Selectivity index, ratio of IC50 for african green monkey Vero cells to MIC for methicillin- sensitive Staphylococcus aureus 8325 ATCC 35556; type: functional
How it was run: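 Selectivity index is calculated as the Vero cell cytotoxic IC50 divided by the MIC against the wild-type, drug-sensitive, methicillin-sensitive S. aureus 8325 (ATCC 35556).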

Compound | MIC (Bacillus subtilis) | MIC (Cutibacterium acnes) | MIC (Enterococcus faecalis) | MIC (Streptococcus pneumoniae) | MIC (Staphylococcus aureus [1]) | MIC (Bacillus anthracis) | MIC (Escherichia coli) | MIC (Staphylococcus aureus [2]) | MIC (Streptococcus pyogenes) | IC50 (Vero) | MIC [3] | MIC (Pseudomonas aeruginosa) | Ratio [4] | Activity (Bacillus subtilis) | Activity (Cutibacterium acnes) | Activity (Enterococcus faecalis) | Activity (Streptococcus pneumoniae) | Activity (Staphylococcus aureus [1]) | Activity (Bacillus anthracis) | Activity (Staphylococcus aureus [2]) | also measured
C/C(O)=C1\C(=O)[C@@H](CC(C)C)N(Cc2ccc(F)cc2)C1=O | 12.5 µg/mL (≈ 40.9 µM) | 12.5 µg/mL (≈ 40.9 µM) | 50 µg/mL (≈ 164 µM) | 25 µg/mL (≈ 81.9 µM) | 12.5 µg/mL (≈ 40.9 µM) | 12.5 µg/mL (≈ 40.9 µM) | > 200 µg/mL | 12.5 µg/mL (≈ 40.9 µM) | 100 µg/mL (≈ 327 µM) | 35.3 µg/mL (≈ 116 µM) | 100 µg/mL (≈ 327 µM) | > 200 µg/mL | 2.8 |  |  |  |  |  |  |  | 
COc1cccc(CN2C(=O)C(C#N)=C(O)[C@@H]2CC(C)C)c1 |  |  |  |  |  |  | > 200 µg/mL |  |  |  |  | > 200 µg/mL |  | inactive | inactive | inactive | inactive | inactive | inactive | inactive | Activity (Streptococcus pyogenes): inactive; Activity [3]: inactive
C/C(O)=C1\C(=O)[C@H](Cc2ccccc2)N(Cc2ccccc2)C1=O | 25 µg/mL (≈ 77.8 µM) | 12.5 µg/mL (≈ 38.9 µM) | 100 µg/mL (≈ 311 µM) | 100 µg/mL (≈ 311 µM) | 25 µg/mL (≈ 77.8 µM) | 25 µg/mL (≈ 77.8 µM) | > 200 µg/mL | 12.5 µg/mL (≈ 38.9 µM) | > 200 µg/mL | 75.7 µg/mL (≈ 236 µM) | > 200 µg/mL | > 200 µg/mL | 6.1 |  |  |  |  |  |  |  | 
CCC(C)[C@H]1C(O)=C(C#N)C(=O)N1Cc1ccccc1 (stereo partly specified) |  |  |  |  |  |  | > 200 µg/mL |  |  |  |  | > 200 µg/mL |  | inactive | inactive | inactive | inactive | inactive | inactive | inactive | Activity (Streptococcus pyogenes): inactive; Activity [3]: inactive
CC(C)C[C@@H]1C(O)=C(C#N)C(=O)N1Cc1ccc(F)cc1 |  |  |  |  |  |  | > 200 µg/mL |  |  |  |  | > 200 µg/mL |  | inactive | inactive | inactive | inactive | inactive | inactive | inactive | Activity (Streptococcus pyogenes): inactive; Activity [3]: inactive
CCN1C(=O)/C(=C(/C)O)C(=O)[C@@H]1Cc1ccccc1 | > 200 µg/mL | 100 µg/mL (≈ 386 µM) | > 200 µg/mL | > 200 µg/mL | > 200 µg/mL | 50 µg/mL (≈ 193 µM) | > 200 µg/mL | 200 µg/mL (≈ 771 µM) | > 200 µg/mL |  | > 200 µg/mL | > 200 µg/mL |  |  |  |  |  |  |  |  | 
N#CC1=C(O)[C@@H](Cc2ccccc2)N(Cc2ccccc2)C1=O |  |  |  |  |  |  | > 200 µg/mL |  |  |  |  | > 200 µg/mL |  | inactive | inactive | inactive | inactive | inactive | inactive | inactive | Activity (Streptococcus pyogenes): inactive; Activity [3]: inactive
CCCCCCCCCCN1C(=O)/C(=C(/C)O)C(=O)[C@H]1CC(C)C | 0.8 µg/mL (≈ 2.37 µM) | 0.8 µg/mL (≈ 2.37 µM) | 1.6 µg/mL (≈ 4.74 µM) | 6.25 µg/mL (≈ 18.5 µM) | 0.8 µg/mL (≈ 2.37 µM) | 0.8 µg/mL (≈ 2.37 µM) | > 200 µg/mL | 0.4 µg/mL (≈ 1.19 µM) | 50 µg/mL (≈ 148 µM) | 6.3 µg/mL (≈ 18.7 µM) | 25 µg/mL (≈ 74.1 µM) | > 200 µg/mL | 15.8 |  |  |  |  |  |  |  | 
N#CC1=C(O)[C@H](Cc2ccccc2)N(Cc2ccccc2)C1=O |  |  |  |  |  |  | > 200 µg/mL |  |  |  |  | > 200 µg/mL |  | inactive | inactive | inactive | inactive | inactive | inactive | inactive | Activity (Streptococcus pyogenes): inactive; Activity [3]: inactive
CCCCCCCCCCN1C(=O)/C(=C(/C)O)C(=O)[C@@H]1Cc1ccccc1 | 0.4 µg/mL (≈ 1.08 µM) | 0.4 µg/mL (≈ 1.08 µM) | 0.8 µg/mL (≈ 2.15 µM) | 12.5 µg/mL (≈ 33.6 µM) | 0.8 µg/mL (≈ 2.15 µM) | 0.2 µg/mL (≈ 0.538 µM) | > 200 µg/mL | 0.2 µg/mL (≈ 0.538 µM) | 50 µg/mL (≈ 135 µM) | 21.1 µg/mL (≈ 56.8 µM) | 50 µg/mL (≈ 135 µM) | > 200 µg/mL | 105.5 |  |  |  |  |  |  |  | 
CCCCCCCCCCN1C(=O)/C(=C(/C)O)C(=O)[C@@H]1CC(C)C | 0.8 µg/mL (≈ 2.37 µM) | 0.8 µg/mL (≈ 2.37 µM) | 1.6 µg/mL (≈ 4.74 µM) | 6.25 µg/mL (≈ 18.5 µM) | 0.8 µg/mL (≈ 2.37 µM) | 0.8 µg/mL (≈ 2.37 µM) | > 200 µg/mL | 0.4 µg/mL (≈ 1.19 µM) | 50 µg/mL (≈ 148 µM) | 14.7 µg/mL (≈ 43.6 µM) | 12.5 µg/mL (≈ 37 µM) | > 200 µg/mL | 36.8 |  |  |  |  |  |  |  | 
